From ChEMBL document CHEMBL1122688, “Antimycotic azoles. 7. Synthesis and antifungal properties of a series of novel triazol-3-ones” (1984)

Assays:
Phialophora verrucosa = assay: In vitro antifungal activity against Phialophora verrucosa; assay type: functional
Method in brief: (§1)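 Fungal growth-inhibition screen (Godefroi method) against dermatophytes, yeasts, moulds and other fungi. The value is the lowest concentration (µg/mL) giving total inhibition of growth, tested up to 100 µg/mL.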

Saprolegnia = assay: In vitro antifungal activity against Saprolegnia sp; assay type: functional; method in brief: as §1
[1] = In vitro antifungal activity against Mucor sp; assay type: functional; method in brief: as §1
Candida tropicalis = assay: In vitro antifungal activity against Candida tropicalis; assay type: functional; method in brief: as §1
[2] = In vivo activity against vaginal candidoses in rats, measured as the ratio of animals cured/animals infected (C/I) at dose 2.5 mg/kg; C/I = 0/2; assay type: functional
Aspergillus fumigatus = assay: In vitro antifungal activity against Aspergillus fumigatus; assay type: functional; method in brief: as §1
Trichophyton benhamiae = assay: In vitro antifungal activity against Trichophyton mentagrophytes; assay type: functional, Arthroderma benhamiae; method in brief: as §1
Sporothrix schenckii = assay: In vitro antifungal activity against Sporothrix schenck ii; assay type: functional; method in brief: as §1
Cryptococcus neoformans = assay: In vitro antifungal activity against Cryptococcus neoformans; assay type: functional; method in brief: as §1
Trichophyton rubrum = assay: In vitro antifungal activity against Trichophyton rubrum; assay type: functional; method in brief: as §1
Candida albicans = assay: In vitro antifungal activity against Candida albicans; assay type: functional; method in brief: as §1
Microsporum canis = assay: In vitro antifungal activity against Microsporum canis; assay type: functional; method in brief: as §1
[3] = In vivo activity against microsporosis guinea pig, measured as the ratio of animals cured/animals infected (C/I) at dose 2.5 mg/kg; C/I = 0/2; assay type: functional
[4] = In vivo activity against microsporosis guinea pig, measured as the ratio of animals cured/animals infected (C/I) at dose 10 mg/kg; C/I = 0/2; assay type: functional

Row | Compound | Inhibition (Phialophora verrucosa) | Inhibition (Saprolegnia) | Inhibition [1] | Inhibition (Candida tropicalis) | C/I ratio [2] | Inhibition (Aspergillus fumigatus) | Inhibition (Trichophyton benhamiae) | Inhibition (Sporothrix schenckii) | Inhibition (Cryptococcus neoformans) | Inhibition (Trichophyton rubrum) | Inhibition (Candida albicans) | Inhibition (Microsporum canis) | C/I ratio [3] | C/I ratio [4]
1 | Oc1nncn1-c1ccc(N2CCN(c3ccc(OC[C@@H]4COC(Cn5ccnc5)(c5ccc(Cl)cc5Cl)O4)cc3)CC2)cc1 (stereo not given in full) | >100 µg/mL | >100 µg/mL | >100 µg/mL | 100 µg/mL | 0 | >100 µg/mL | 100 µg/mL | >100 µg/mL | >100 µg/mL | >100 µg/mL | >100 µg/mL | >100 µg/mL | – | –
2 | CCn1nc(C)n(-c2ccc(N3CCN(c4ccc(OC[C@@H]5COC(Cn6ccnc6)(c6ccc(Cl)cc6Cl)O5)cc4)CC3)cc2)c1=O (stereo not given in full) | >100 µg/mL | >100 µg/mL | >100 µg/mL | 100 µg/mL | 0 | >100 µg/mL | 100 µg/mL | >100 µg/mL | >100 µg/mL | >100 µg/mL | >100 µg/mL | >100 µg/mL | 0 | –
3 | CCc1nnc(O)n1-c1ccc(N2CCN(c3ccc(OC[C@@H]4COC(Cn5ccnc5)(c5ccc(Cl)cc5Cl)O4)cc3)CC2)cc1 (stereo not given in full) | >100 µg/mL | >100 µg/mL | >100 µg/mL | 100 µg/mL | – | >100 µg/mL | >100 µg/mL | >100 µg/mL | >100 µg/mL | >100 µg/mL | 100 µg/mL | >100 µg/mL | 0 | –
4 | CCn1ncn(-c2ccc(N3CCN(c4ccc(OC[C@@H]5COC(Cn6ccnc6)(c6ccc(Cl)cc6Cl)O5)cc4)CC3)cc2)c1=O (stereo not given in full) | >100 µg/mL | >100 µg/mL | >100 µg/mL | 100 µg/mL | 0 | >100 µg/mL | 100 µg/mL | >100 µg/mL | >100 µg/mL | 10 µg/mL | 100 µg/mL | >100 µg/mL | – | –
5 | Oc1nncn1-c1ccc(N2CCN(c3ccc(OC[C@@H]4COC(Cn5cncn5)(c5ccc(Cl)cc5Cl)O4)cc3)CC2)cc1 (stereo not given in full) | >100 µg/mL | >100 µg/mL | >100 µg/mL | >100 µg/mL | – | >100 µg/mL | >100 µg/mL | >100 µg/mL | >100 µg/mL | >100 µg/mL | >100 µg/mL | >100 µg/mL | – | 0
6 | Cc1nnc(O)n1-c1ccc(N2CCN(c3ccc(OC[C@@H]4COC(Cn5ccnc5)(c5ccc(Cl)cc5Cl)O4)cc3)CC2)cc1 (stereo not given in full) | >100 µg/mL | >100 µg/mL | >100 µg/mL | 10 µg/mL | – | >100 µg/mL | 10 µg/mL | >100 µg/mL | 100 µg/mL | 10 µg/mL | 100 µg/mL | >100 µg/mL | – | 0
7 | CCCn1nc(C)n(-c2ccc(N3CCN(c4ccc(OC[C@@H]5COC(Cn6ccnc6)(c6ccc(Cl)cc6Cl)O5)cc4)CC3)cc2)c1=O (stereo not given in full) | >100 µg/mL | >100 µg/mL | >100 µg/mL | 100 µg/mL | 0 | >100 µg/mL | >100 µg/mL | >100 µg/mL | >100 µg/mL | >100 µg/mL | 100 µg/mL | >100 µg/mL | – | –
